Measured values: ChEMBL document CHEMBL1157017, “Synthesis and pharmacological evaluation of new 5-(cyclo)alkyl-5-phenyl- and 5-spiroimidazolidine-2,4-dione derivatives. Novel 5-HT1A receptor agonist with potential antidepressant and anxiolytic activity” (Eur J Med Chem, 2010)
Activity calls are given as the source filed them. The rule behind the calls is not given here.

Columns and labels:
Mus musculus [1] = assay: Anxiolytic-like activity in Swiss albino mouse assessed as number of punished crossing at 10 mg/kg, ip after 60 mins by four-plate test (RVb = 3.8 +/- 0.2); format: functional; conditions: route intraperitoneal
Mus musculus [2] = assay: Anxiolytic-like activity in Swiss albino mouse assessed as number of punished crossing at 30 mg/kg, ip after 60 mins by four-plate test (RVb = 3.8 +/- 0.2); format: functional; conditions: route intraperitoneal
[3] = biological target: T1, 5-hydroxytryptamine receptor 1A (Rattus norvegicus) (UniProt P19327); assay: Antagonist activity at presynaptic 5HT1A receptor in rat brain cerebral cortex at 20 ug/ml; format: functional, tissue-based; conditions: filed as antagonist
T1 sequence (whole entry): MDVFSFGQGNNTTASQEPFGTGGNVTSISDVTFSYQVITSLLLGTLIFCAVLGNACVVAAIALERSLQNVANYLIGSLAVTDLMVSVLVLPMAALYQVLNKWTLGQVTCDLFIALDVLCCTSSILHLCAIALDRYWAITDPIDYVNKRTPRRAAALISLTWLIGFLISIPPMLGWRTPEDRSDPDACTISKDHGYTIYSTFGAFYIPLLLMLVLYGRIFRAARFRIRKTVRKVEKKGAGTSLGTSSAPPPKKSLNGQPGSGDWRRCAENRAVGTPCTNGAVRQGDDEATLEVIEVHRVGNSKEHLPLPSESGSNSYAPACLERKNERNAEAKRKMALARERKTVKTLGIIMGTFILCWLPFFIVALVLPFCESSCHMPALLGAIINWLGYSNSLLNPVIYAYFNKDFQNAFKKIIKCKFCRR

[4] = biological target: T2, 5-hydroxytryptamine receptor 1A (Rattus norvegicus, UniProt P19327); assay: Displacement of [3H]8OH-DPAT from 5HT1A in rat brain cerebral cortex; format: tissue-based
T2 sequence (P19327 whole entry): T1 sequence (whole entry)
In short: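 Rat cerebral cortex membranes (9 mg wet weight) in 50 mM Tris-HCl pH 7.7 with pargyline, CaCl2 and 0.1% ascorbic acid. Incubated 15 min at 37 °C with 1 nM [3H]-8-OH-DPAT and compound at 10^-10–10^-4 M. Nonspecific binding defined with serotonin. GF/B filtration and scintillation counting, in duplicate, with iterative curve fitting.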

[5] = biological target: T1, 5-hydroxytryptamine receptor 1A (Rattus norvegicus); assay: Antagonist activity at postsynaptic 5HT1A receptor in rat brain cerebral cortex at 20 ug/ml; format: functional, tissue-based; conditions: filed as antagonist
Mus musculus [6] = assay: Anxiolytic-like activity in Swiss albino mouse assessed as number of punished crossing at 20 mg/kg, ip after 60 mins by four-plate test (RVb = 3.8 +/- 0.2); format: functional; conditions: route intraperitoneal
[7] = biological target: 5-hydroxytryptamine receptor 2A (Rattus norvegicus, UniProt P14842); assay: Displacement of [3H]ketanserin from 5HT2A in rat brain cerebral cortex; format: tissue-based
5-hydroxytryptamine receptor 2A, sequence (P14842 whole entry): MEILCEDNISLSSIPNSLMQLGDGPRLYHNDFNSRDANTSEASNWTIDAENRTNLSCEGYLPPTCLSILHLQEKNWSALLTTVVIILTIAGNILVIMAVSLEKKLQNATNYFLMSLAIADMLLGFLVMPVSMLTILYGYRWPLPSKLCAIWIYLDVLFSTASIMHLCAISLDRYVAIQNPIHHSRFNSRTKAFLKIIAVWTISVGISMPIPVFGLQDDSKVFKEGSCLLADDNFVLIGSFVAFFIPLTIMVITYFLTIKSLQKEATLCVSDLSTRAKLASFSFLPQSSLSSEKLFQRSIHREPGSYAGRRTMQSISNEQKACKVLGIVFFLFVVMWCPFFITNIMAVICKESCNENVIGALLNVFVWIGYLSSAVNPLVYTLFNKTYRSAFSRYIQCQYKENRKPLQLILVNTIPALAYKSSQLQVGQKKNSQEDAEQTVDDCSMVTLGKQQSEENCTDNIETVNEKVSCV
In short: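 Rat cerebral cortex membranes in 50 mM Tris-HCl pH 7.7 were incubated 20 min at 37 °C with 0.6 nM [3H]-ketanserin and compound at 10^-10–10^-4 M. Mianserin served as displacer. Filtration through GF/B, scintillation counting, in duplicate, with iterative curve fitting.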

D(2) dopamine receptor = D(2) dopamine receptor (Rattus norvegicus, UniProt P61169); assay: Displacement of [3H]spiperone from dopamine D2 receptor in rat brain striatum
D(2) dopamine receptor, sequence (P61169 whole entry): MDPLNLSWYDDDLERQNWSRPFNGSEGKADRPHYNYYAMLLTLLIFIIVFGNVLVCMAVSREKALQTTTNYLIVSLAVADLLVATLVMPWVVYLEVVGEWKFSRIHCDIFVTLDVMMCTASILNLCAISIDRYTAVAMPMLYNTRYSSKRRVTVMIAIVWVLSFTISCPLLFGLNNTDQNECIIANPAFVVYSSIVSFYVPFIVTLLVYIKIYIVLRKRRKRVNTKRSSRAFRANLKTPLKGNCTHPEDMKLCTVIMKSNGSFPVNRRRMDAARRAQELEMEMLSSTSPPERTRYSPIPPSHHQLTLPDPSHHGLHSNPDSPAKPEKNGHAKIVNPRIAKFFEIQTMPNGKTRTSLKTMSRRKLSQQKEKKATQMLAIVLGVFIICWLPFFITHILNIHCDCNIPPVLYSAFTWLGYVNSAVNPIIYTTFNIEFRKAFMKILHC

[8] = biological target: 5-hydroxytryptamine receptor 2A (Rattus norvegicus) (UniProt P14842); assay: Antagonist activity at postsynaptic 5HT2A receptor in rat brain cerebral cortex at 20 ug/ml; format: functional, tissue-based; conditions: filed as antagonist
5-hydroxytryptamine receptor 2A (Rattus norvegicus), sequence (P14842 whole entry): as the sequence (P14842 whole entry) above

[9] = biological target: T1, 5-hydroxytryptamine receptor 1A (Rattus norvegicus); assay: Agonist activity at presynaptic 5HT1A receptor in rat brain cerebral cortex at 20 ug/ml; format: functional, tissue-based; conditions: filed as agonist
Mus musculus [10] = assay: Anxiolytic-like activity in Swiss albino mouse assessed as number of punished crossing at 5 mg/kg, ip after 30 mins by four-plate test (RVb = 3.8 +/- 0.2); conditions: route intraperitoneal
Mus musculus [11] = assay: Anxiolytic-like activity in Swiss albino mouse assessed as number of punished crossing of the light beam during 6 mins at 10 mg/kg, ip measured after 30 mins postdose (RVb = 107.1 +/- 8.5); conditions: route intraperitoneal
Mus musculus [12] = assay: […] in Swiss albino mouse assessed as number of […] crossing of the light beam during 30 mins at 10 mg/kg, ip measured after 30 mins postdose […] (RVb = 249.2 +/- 21); format: functional; conditions: route intraperitoneal
Mus musculus [13] = assay: […] in Swiss albino mouse assessed as number of […] crossing of the light beam during 30 mins at 20 mg/kg, ip measured after 30 mins postdose […] (RVb = 249.2 +/- 21); format: functional; conditions: route intraperitoneal
Mus musculus [14] = assay: Antidepressant-like activity in Swiss mouse assessed as immobilization time at 10 mg/kg, ip after 30 mins by forced swim test (RVb = 181.4 +/- 4.9 s); format: functional; conditions: route intraperitoneal
Mus musculus [15] = assay: Antidepressant-like activity in Swiss mouse assessed as immobilization time at 5 mg/kg, ip after 30 mins by forced swim test (RVb = 181.4 +/- 4.9 s); format: functional; conditions: route intraperitoneal
Mus musculus [16] = assay: […] in Swiss albino mouse assessed as number of […] crossing of the light beam during 6 mins at 20 mg/kg, ip measured after 30 mins postdose […] (RVb = 107.1 +/- 8.5); format: functional; conditions: route intraperitoneal
Mus musculus [17] = assay: Antidepressant-like activity in Swiss mouse assessed as immobilization time at 20 mg/kg, ip after 30 mins by forced swim test (RVb = 181.4 +/- 4.9 s); format: functional; conditions: route intraperitoneal
[18] = biological target: T1, 5-hydroxytryptamine receptor 1A (Rattus norvegicus); assay: Agonist activity at postsynaptic 5HT1A receptor in rat brain cerebral cortex at 20 ug/ml; format: functional, tissue-based
Mus musculus [19] = assay: Anxiolytic-like activity in Swiss albino mouse assessed as number of punished crossing at 10 mg/kg, ip after 60 mins by four-plate test (RVb = 4.2 +/- 0.4); format: functional; conditions: route intraperitoneal
Mus musculus [20] = assay: Anxiolytic-like activity in Swiss albino mouse assessed as number of punished crossing at 30 mg/kg, ip after 60 mins by four-plate test (RVb = 4.2 +/- 0.4); format: functional; conditions: route intraperitoneal
Mus musculus [21] = assay: Anxiolytic-like activity in Swiss albino mouse assessed as number of punished crossing at 20 mg/kg, ip after 60 mins by four-plate test (RVb = 4.2 +/- 0.4); format: functional; conditions: route intraperitoneal
[22] = Agonist activity at presynaptic 5HT1A receptor in brain cerebral cortex at 20 ug/ml
Mus musculus [23] = assay: […] in Swiss albino mouse assessed as number of […] crossing of the light beam during 30 mins at 10 mg/kg, ip measured after 30 mins postdose […] (RVb = 210.7 +/- 17.7); format: functional; conditions: route intraperitoneal
Mus musculus [24] = assay: […] in Swiss albino mouse assessed as number of […] crossing of the light beam at 20 mg/kg, ip measured after 30 mins postdose […] (RVb = 94.8 +/- 4.1); conditions: route intraperitoneal
Mus musculus [25] = assay: Antidepressant-like activity in Swiss mouse assessed as immobilization time at 10 mg/kg, ip after 30 mins by forced swim test (RVb = 167.1 +/- 6.7 s); format: functional; conditions: route intraperitoneal
Mus musculus [26] = assay: […] in Swiss albino mouse assessed as number of […] crossing of the light beam during 30 mins at 20 mg/kg, ip measured after 30 mins postdose […] (RVb = 210.7 +/- 17.7); format: functional; conditions: route intraperitoneal
Mus musculus [27] = assay: Antidepressant-like activity in Swiss mouse assessed as immobilization time at 20 mg/kg, ip after 30 mins by forced swim test (RVb = 167.1 +/- 6.7 s); format: functional; conditions: route intraperitoneal
Mus musculus [28] = assay: […] in Swiss albino mouse assessed as number of […] crossing of the light beam during 6 mins at 10 mg/kg, ip measured after 30 mins postdose […] (RVb = 94.8 +/- 4.1); format: functional; conditions: route intraperitoneal

| SMILES | Ki [4] [nM] | Activity [5] | Ki [7] [nM] | Ki (D(2) dopamine receptor) [nM] | Activity [8] | Activity [9] | further results |
| --- | --- | --- | --- | --- | --- | --- | --- |
| O=C1NC(c2ccccc2)(C2CC2)C(=O)N1CCCN1CCN(c2cccc(Cl)c2)CC1 (racemic) | 13 | Antagonist | 78 | – | – | – | Activity (Mus musculus [1]): 3.8; Activity (Mus musculus [2]): 3.7; Activity [3]: Antagonist; Activity (Mus musculus [6]): 3.9 |
| O=C1NC2(CCc3ccccc32)C(=O)N1CCCN1CCN(c2ccccc2)CC1 (racemic) | 98 | – | 30 | 15600 | Antagonist | – | – |
| COc1ccccc1N1CCN(CCCN2C(=O)NC3(CCc4ccccc43)C2=O)CC1 (racemic) | 49 | Antagonist | 653 | – | – | Agonist | – |
| O=C1NC2(CCCc3ccccc32)C(=O)N1CCCN1CCN(c2cccc(Cl)c2)CC1 (racemic) | 350 | – | 35 | 1800 | Antagonist | – | – |
| CC1(c2ccccc2)NC(=O)N(CCCN2CCN(c3ccccc3)CC2)C1=O (racemic) | 457 | – | 69 | – | – | – | – |
| O=C1NC2(CCCc3ccccc32)C(=O)N1CCCN1CCN(c2ccccc2)CC1 (racemic) | 88 | – | 25 | 675 | Antagonist | – | – |
| COc1ccccc1N1CCN(CCCN2C(=O)NC3(CCCc4ccccc43)C2=O)CC1 (racemic) | 23 | – | 284 | – | – | Agonist | Activity (Mus musculus [10]): 3.9; Activity (Mus musculus [1]): 5.9; Activity (Mus musculus [11]): 110; Activity (Mus musculus [12]): 212.9; Activity (Mus musculus [13]): 225.3; Time (Mus musculus [14]): 121.4 s; Time (Mus musculus [15]): 161.2 s; Activity (Mus musculus [6]): 4.4; Activity (Mus musculus [16]): 111.6; Time (Mus musculus [17]): 103.1 s; Activity ([18]; filed as agonist): Agonist |
| COc1ccccc1N1CCN(CCCN2C(=O)NC(C)(c3ccccc3)C2=O)CC1 (racemic) | 47 | – | 730 | – | – | Agonist | Activity [18]: inactive |
| O=C1NC2(CCc3ccccc32)C(=O)N1CCCN1CCN(c2cccc(Cl)c2)CC1 (racemic) | 38 | Antagonist | 53 | 6200 | Antagonist | Agonist | Activity (Mus musculus [19]): 4; Activity (Mus musculus [20]): 4.2; Activity (Mus musculus [21]): 4.2 |
| CC1(c2ccccc2)NC(=O)N(CCCN2CCN(c3cccc(Cl)c3)CC2)C1=O (racemic) | 29 | Antagonist | 312 | 3900 | – | – | Activity [22]: inactive |
| O=C1NC(c2ccccc2)(C2CC2)C(=O)N1CCCN1CCN(c2ccccc2)CC1 (racemic) | 67 | – | 100 | – | – | – | Activity [22]: inactive; Activity [18]: inactive |
| COc1ccccc1N1CCN(CCCN2C(=O)NC(c3ccccc3)(C3CC3)C2=O)CC1 (racemic) | 11 | – | 710 | – | – | Agonist | Activity [18]: inactive |
| CN(C)CCCN1c2ccccc2CCc2ccccc21 [IMIPRAMINE] | – | – | – | – | – | – | Activity (Mus musculus [23]): 208.7; Activity (Mus musculus [24]): 89.1; Time (Mus musculus [25]): 149.1 s; Activity (Mus musculus [26]): 141.6; Time (Mus musculus [27]): 107.8 s; Activity (Mus musculus [28]): 94.4 |
